Only some compounds are listed: those with a hit (about 4.6% of all), similar ones and a draw of the others.
CHO parental Ca – counter-screen: ATP calcium response change in parental CHO cells | parental CHO-K1, ATP-induced calcium, Fluo-8 fluorescence | inhibition, % at 5.6 µM | 0.63% of 330,000 active | AID 463079;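 active = inhibition above that plate's mean sample inhibition plus 3 SD, cut at about 26% in these data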
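Test system: untransfected parental CHO cell line. Compound: one dose, 5.6 µM nominal. Detection: intracellular calcium via Fluo-8 no-wash fluorescent dye. Measure: % inhibition. Benchmarks: ATP-challenged DMSO wells low, unchallenged DMSO wells high.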
TAAR1 ag – human TAAR1 agonism | CHO RD-HGA16 TAAR1, Fluo-8 calcium fluorescence; vehicle wells 0%, saturating PEA agonist 100% | activation, % at 3 µM | 0.99% of 360,000 active | AID 624467;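 active = activation above the mean activation of all test compounds in the run plus 3 SD, cut at about 38% in these data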
Target sequence (Q96RJ0 whole entry, looked up): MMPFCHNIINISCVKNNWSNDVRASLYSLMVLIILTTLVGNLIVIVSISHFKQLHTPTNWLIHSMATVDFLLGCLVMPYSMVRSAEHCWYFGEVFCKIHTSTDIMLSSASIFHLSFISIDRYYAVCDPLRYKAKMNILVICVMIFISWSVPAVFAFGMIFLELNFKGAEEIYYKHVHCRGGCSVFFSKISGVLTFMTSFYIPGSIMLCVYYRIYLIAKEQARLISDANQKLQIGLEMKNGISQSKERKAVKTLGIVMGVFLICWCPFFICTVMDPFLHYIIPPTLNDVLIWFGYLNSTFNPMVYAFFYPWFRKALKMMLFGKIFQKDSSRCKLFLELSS
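Assay system – CHO-derived RD-HGA16 cells with stable Gα16 and human TAAR1 · Compound dosing – one-point dosing at 3 µM (nominal) · Incubation – 17-24 h seeding, 75 min 37 °C dye, 30 min RT · Measured by – kinetic Fluo-8 calcium fluorescence · Control set – DMSO vehicle as 0%, PEA at EC100 as 100% · Repeats – single well for each compound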
OX1R antag-1 – antagonists of human orexin 1 receptor; CHO/OX1R cells, Fluo-8 calcium fluorescence, orexin A; inhibition, % at 5 µM; 0.43% of 330,000 active; AID 434989;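 active = inhibition above its plate's threshold, mean inhibition of all tested compounds on the plate plus 3 SD, cut at about 37% in these data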
Target sequence (O43613 whole entry, looked up): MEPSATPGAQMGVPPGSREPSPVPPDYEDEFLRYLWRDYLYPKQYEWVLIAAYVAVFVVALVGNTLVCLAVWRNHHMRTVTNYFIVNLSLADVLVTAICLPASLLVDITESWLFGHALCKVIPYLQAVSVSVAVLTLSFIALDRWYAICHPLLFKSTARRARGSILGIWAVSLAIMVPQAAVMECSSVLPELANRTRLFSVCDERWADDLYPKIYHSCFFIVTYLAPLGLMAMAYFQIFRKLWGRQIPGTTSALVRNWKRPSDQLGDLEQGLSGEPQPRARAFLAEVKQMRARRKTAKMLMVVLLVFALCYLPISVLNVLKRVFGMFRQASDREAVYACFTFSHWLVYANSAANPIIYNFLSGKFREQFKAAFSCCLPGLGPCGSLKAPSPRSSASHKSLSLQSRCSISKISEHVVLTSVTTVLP
GPR7 antag – antagonists of human GPR7 (neuropeptides B/W receptor 1); P48145; GPR7-expressing cells, fluorescence antagonist assay; inhibition, % at 4.4 µM; 1.1% of 290,000 active; AID 1861; in the data active = inhibition above about 16%, passing the limit was not always enough;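 also: cells stimulated with the agonist NPW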
TAAR1 antag – human TAAR1 antagonism; Q96RJ0; CHO RD-HGA16 TAAR1, Fluo-8 calcium fluorescence, antagonist; inhibition, % at 3 µM; 1.5% of 360,000 active;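 active = inhibition above a per-plate cutoff, the mean inhibition of test compounds on that plate plus 3 SD, cut at about 49% in these data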
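Assay system: CHO-derived RD-HGA16 cells stably expressing human TAAR1 plus Gα16. Timing: 140 s kinetic read after compound, 140 s after agonist. Technique: kinetic Fluo-8 calcium fluorescence measurement. Measure: % inhibition of agonist calcium response.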
OX1R antag-2 – antagonists of human orexin 1 receptor (OX1R). O43613. OX1R-expressing cells, FRET antagonist read-out. AID 485270. inhibition, % at 6.6 µM. 1.8% of 330,000 active; in the data active = inhibition mostly above about 38%, no sharp cut-off; inactive = mostly below about 40%
TAAR1 ag conf – human TAAR1 agonism, confirmed; shares compounds with TAAR1 ag; CHO RD-HGA16 TAAR1, Fluo-8 calcium fluorescence; scaled: DMSO 0%, maximal phenethylamine 100%; activation, % at 3 µM; 82% of 2,400 active;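 active = activation above a cutoff set at the run's mean compound activation plus 3 SD, cut at about 39% in these data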
Ga16 ag counter – counter-screen for TAAR1 agonists: nonselective agonists in parental cells; shares compounds with TAAR1 ag; CHO-Ga16 parental, Fluo-8 calcium fluorescence; normalized to maximal ATP response, DMSO zero; activation, % at 3 µM; 50% of 2,400 active;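 active = activation above the run cutoff, the mean activation over all tested wells plus 3 SD, cut at about 12% in these data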
TAAR1 desens – counter-screen for human TAAR1 agonists: agonists that desensitize TAAR1; shares compounds with TAAR1 ag; CHO RD-HGA16 hTAAR1, Fluo-8 calcium, beta-PEA response inhibition; inhibition, % at 3 µM; 46% of 2,400 active; AID 651951;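 active = inhibition above the run cutoff, the mean inhibition of all test compounds plus 3 SD, cut at about 49% in these data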;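 also: beta-PEA stimulus applied at its EC80; loss of beta-PEA calcium signal after compound pretreatment read as receptor desensitization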
Ga16 antag count – nonselective Ga16 antagonist in TAAR1 agonist counter-screen; inhibition, % at 3 µM; AID 651952; 39% of 2,400 active; CHO-Ga16 ATP-induced calcium, Fluo-8 fluorescence; shares compounds with TAAR1 ag;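 active = inhibition above the plate's mean compound inhibition plus 3 SD, computed per plate, cut at about 22% in these data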
Hits are given with their value; - = inactive; . = no result shown.

SMILES | CHO parental Ca | TAAR1 ag | OX1R antag-1 | GPR7 antag | TAAR1 antag | OX1R antag-2 | TAAR1 ag conf | Ga16 ag counter | TAAR1 desens | Ga16 antag count
S=C(Nc1ccccc1Cl)NC1CCN(Cc2ccccc2)CC1 | - | - | - | - | - | - | . | . | . | .
CCN(CC(=O)Nc1c(F)cccc1F)C(=O)c1ccc(C#N)cc1 | - | - | - | - | - | - | . | . | . | .
Cc1c(CN2CCC(CO)(CCOc3ccccc3)CC2)c(=O)n(-c2ccccc2)n1C | - | - | - | - | - | - | . | . | . | .
Cc1sc(NC(=O)c2ccc(Br)s2)c(C(N)=O)c1C | - | - | - | - | - | - | . | . | . | .
COc1ccc(CCNS(=O)(=O)CCNC(=O)c2ccccc2)cc1 | - | - | - | . | - | - | . | . | . | .
CCCCOc1ccc(S(=O)(=O)NC(=O)C2(C)CCN2C(=O)CCc2ccccc2)cc1 (stereo not given) | . | - | . | . | - | . | . | . | . | .
O=C(NCCc1ccccc1)c1ccc2c(c1)OCCCO2 | - | 45.6 | - | - | - | - | 60.3 | - | - | -
Cc1ccccc1S(=O)(=O)Cc1ccc(C(=O)N2CCN(c3ncccn3)CC2)o1 | - | - | - | - | - | - | . | . | . | .
C/C(=N\NC(=O)c1nnn(-c2nonc2N)c1-c1ccc2c(c1)OCO2)c1cccs1 | - | 144.3 | - | - | 95.8 | - | 126.9 | 100.9 | 90.5 | 60.7
Cc1ccc2[nH]c(=O)c(CN(Cc3ccco3)S(=O)(=O)c3c(C)ccc4nsnc34)cc2c1 | - | - | - | - | - | - | . | . | . | .
Cc1ccc2c(c1)c(C1=c3ccccc3=NC1=O)c(O)n2C | - | 63 | - | - | - | - | 39 | 16 | - | 25
CCOC(=O)CC1C(=O)NCCN1C(=O)c1ccc(F)cc1F (stereo not given) | - | - | - | - | - | - | . | . | . | .
CCOC(=O)CNC(=O)CSc1nnc(-c2c[nH]c3ccccc23)n1CC | - | - | - | - | - | - | . | . | . | .
CC(Oc1ccc(Br)cc1)C(=O)Nc1ccc(S(=O)(=O)N(C)C2CCN(C)CC2)cc1 (stereo not given) | 51 | 140 | - | . | 99 | - | 140 | 100 | 102 | 82
CCc1ccc(/C=N/NC(=O)c2nnn(-c3nonc3N)c2CN2CCOCC2)cc1 | - | 62.9 | - | - | - | - | 59.1 | 52.0 | - | -
CC(C)CCn1c(Oc2ccccc2Cl)nc2c1c(=O)n(C)c(=O)n2C | - | - | - | - | - | - | . | . | . | .
CN(CCc1ccccc1)C(=O)CC1C(=O)NCCN1Cc1ccccn1 (stereo not given) | . | 63 | . | . | - | . | 71 | - | 60 | -
O=C(CNCCc1ccccc1)N1CCc2ccccc2C1 | - | 81 | - | - | - | - | 99 | - | 89 | -
CCc1cc(=O)oc2cc(OCC(=O)N3CCC(C(=O)O)CC3)ccc12 | - | - | - | - | - | - | . | . | . | .
O=c1cc(N2CCc3ccccc3C2)[nH]c(=O)n1-c1ccccc1Cl | - | 79 | - | - | - | - | 62 | - | - | -
COc1ccc(C(C)(C)C)cc1NC(=O)COc1ccc(-c2nnco2)cc1 | - | - | - | . | - | - | . | . | . | .
O=C1CCC2(CCCCC2)N1 | . | - | . | . | - | . | . | . | . | .
CC(Sc1ccc(Cl)cc1)C(=O)Nc1ccc(S(=O)(=O)N2CCOCC2)cc1 (stereo not given) | - | 92 | - | - | 50 | - | 90 | 48 | 73 | 39
Cn1c(CS/C(N)=N/N=C/c2ccccc2)c(Br)c(=O)n1-c1ccccc1 | - | 44 | - | - | - | - | 46 | - | - | -
CCOc1ccc(-c2c(C(=O)N/N=C/c3ccsc3)nnn2-c2nonc2N)cc1 | - | 119.1 | - | - | - | - | 111.0 | 73.9 | - | -
SMILES | CHO parental Ca | TAAR1 ag | OX1R antag-1 | GPR7 antag | TAAR1 antag | OX1R antag-2 | TAAR1 ag conf | Ga16 ag counter | TAAR1 desens | Ga16 antag count
CCOC(=O)c1[nH]c(C)c(C(=O)OCCOc2cccc(C)c2)c1C | - | - | - | - | - | - | . | . | . | .
O=C(COc1ccccc1)NC(=S)Nc1cccc2cc(O)ccc12 | - | 72 | - | - | - | - | 67 | 24 | 49 | 29
CC1(O)CC(C)(C)C(C#N)C(=O)N1 (stereo not given) | . | - | . | . | - | . | . | . | . | .
Cn1c2c(c(=O)n(C)c1=O)CN(CCc1ccccc1)CN2 | - | 91 | - | - | 60 | - | 74 | - | - | -
COC(=O)c1ccc(-c2ccc(CNCC(O)c3ccccc3)o2)cc1 (stereo not given) | - | 39 | - | - | - | - | - | - | - | -
O=C(CCCCl)N1CCc2[nH]c3ccccc3c2C1 | . | 89 | . | . | 87 | . | 97 | - | 92 | -
Cc1cccc(NC(=S)NC(C)C(c2ccccc2)N2CCN(C)CC2)c1C (stereo not given) | - | - | - | - | - | - | . | . | . | .
CCCC(=O)NNc1c2ccccc2nc2ccccc12 | - | - | - | - | - | - | . | . | . | .
Cc1ccc(S(=O)(=O)N2C(c3cccc(Cl)c3)CC=C(C(=O)O)C2c2cccc(Cl)c2)cc1 (stereo not given) | . | - | . | . | - | . | . | . | . | .
Cc1ccc(NC(=O)c2ccc(S(=O)(=O)N3CCCCC3)cc2)cc1 | - | 48 | - | - | - | - | - | - | - | -
COC(=O)[C@]12CCCCC=C1N(Cc1cccc3ccccc13)C(=O)[C@H](CC(=O)N1CCC(c3ccccc3)CC1)C2 | . | - | . | . | - | . | . | . | . | .
O=C(CSc1nnc(CNC(=O)c2ccco2)o1)Nc1ccc(F)cc1F | - | - | - | - | - | - | . | . | . | .
CC(=O)NC(NC(=S)Nc1ccc(S(N)(=O)=O)cc1)C(Cl)(Cl)Cl (stereo not given) | - | - | - | - | - | - | . | . | . | .
Cc1ccccc1Nc1nc(N)nc(COC(=O)c2cccc(S(=O)(=O)N(C)C)c2)n1 | - | - | - | - | - | - | . | . | . | .
CCCc1c(C(=O)N/N=C/c2cccs2)nnn1-c1nonc1N | - | 65.2 | - | - | - | - | - | 19.2 | - | -
Cc1ccc(S(=O)(=O)N(C)c2ccc(OC(=O)CN3C(=O)NC4(CCCC4)C3=O)cc2)cc1 | - | - | - | . | - | - | . | . | . | .
COc1cccc(C(NC(C)=O)c2nc(-c3cnn(C)c3)cs2)c1 (stereo not given) | . | - | . | . | - | . | . | . | . | .

Screening results (PubChem)
